Screens (PubChem)
In the library only some 4.6% were active in any assay of this set; here they are far more common.
Hck-Nef inh: human Hck-Nef kinase inhibition; 220,000 compounds, 0.68% hits; AID 463187; P08631; inhibition, % at 20 µM; Recombinant Hck-YEEI plus Nef, Z-Lyte FRET kinase assay;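 active = Hck-Nef kinase inhibition above about 50%, limit read from the data; inactive = inhibition below that limit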;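 also: 0% = DMSO with Hck plus Nef and 100% = Hck alone without Nef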
Target sequence (P08631 whole entry, looked up): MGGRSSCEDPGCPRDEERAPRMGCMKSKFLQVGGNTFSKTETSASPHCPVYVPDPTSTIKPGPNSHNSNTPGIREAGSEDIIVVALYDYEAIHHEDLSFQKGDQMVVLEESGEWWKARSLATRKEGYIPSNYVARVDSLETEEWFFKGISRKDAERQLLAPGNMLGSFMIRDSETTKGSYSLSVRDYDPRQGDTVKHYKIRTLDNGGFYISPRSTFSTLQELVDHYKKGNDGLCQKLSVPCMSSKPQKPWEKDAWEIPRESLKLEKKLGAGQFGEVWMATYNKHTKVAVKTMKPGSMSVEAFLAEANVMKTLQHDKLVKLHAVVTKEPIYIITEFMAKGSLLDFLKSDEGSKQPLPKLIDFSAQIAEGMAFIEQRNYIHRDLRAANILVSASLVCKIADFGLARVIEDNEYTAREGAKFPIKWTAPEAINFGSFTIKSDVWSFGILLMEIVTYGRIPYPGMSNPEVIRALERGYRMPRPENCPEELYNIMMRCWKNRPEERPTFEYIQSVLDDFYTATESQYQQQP
RAM inhibit: inhibitors of the yeast RAM network | 190,000 compounds, 1.8% hits | S. cerevisiae dse1pr::URA3 reporter, 5-FOA growth OD615, 2 d; analog-sensitive cbk1-as2 kinase mutant strain | inhibition, % at 50 µM;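 active = inhibition above a set limit, 3 SD over mean compound inhibition, cut at about 8.4% in these data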;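 also: 0% = DMSO-only wells with no growth and 100% = 10 µM 1-NA-PP1 full growth; inhibition rescues growth on 5-FOA so higher OD means more RAM inhibition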
NCF1 inh: inhibitors of human p47phox binding | P14598 | inhibition, % at 24.7 µM | 220,000 compounds, 0.53% hits | p47phox/p22phox peptide binding, fluorescence polarization, 2 h;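 active = inhibition above about 30%, limit read from the data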;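 also: 0% = p47phox with labelled peptide and 100% = labelled peptide alone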
WT yeast gro inh: growth inhibition of WT yeast, mitochondrial fusion screen; mitochondrial fusion phenotypic screen, WT strain; 190,000 compounds, 2.1% hits; inhibition, % at 10 µM; in the data active = inhibition above about 58%; tested in S. cerevisiae
Arbovirus inh: antivirals against arbovirus infection; 200,000 compounds, 0.37% hits; inhibition, % at 10 µM; arbovirus infection cell-based antiviral screen; in the data active = inhibition above about 30%
Calb biofilm kill: mixtures killing C. albicans biofilm | C. albicans biofilm persisters + clotrimazole, fluorescence viability; primary screen in compound mixtures of four per well | inhibition, % at 7.6 µM | 120,000 compounds, 0.02% hits | AID 1242;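 active = inhibition above 30.3% in the primary screen of four-compound pools, then above 30% when the compound was retested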;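 also: compounds exposed to preformed 24 h biofilms for 48 h; 0% = untreated biofilm control and 100% = clotrimazole plus chlorhexidine kill blank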
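Test system: C. albicans CAF4-2 wild-type biofilms; buffer or medium: RPMI/MOPS medium, pH 7.0; schedule: 24 h biofilm formation, then 48 h compound exposure, 37 °C; detection: Alamar Blue fluorescence; measure: percent inhibition of biofilm viability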
* marks the source's active call; other numbers are inactive results.

Cn1c(SCC(=O)N2CCOCC2)nc(O)cc1=O was read as Hck-Nef inh 1.7, RAM inhibit 1.3, NCF1 inh -0.8, WT yeast gro inh -10.6 and Arbovirus inh 6.2.
N#Cc1c(N2C(=O)Nc3ccccc3N2O)sc2c1CCCC2 was read as Hck-Nef inh 10.5, RAM inhibit 1.4, NCF1 inh -0.3, WT yeast gro inh -8.2, Arbovirus inh 26.4 and Calb biofilm kill 16.1.
`Nc1nc(-c2ccc(F)cc2)cs1` gave Hck-Nef inh 23.5, RAM inhibit 0.2, NCF1 inh -0.7, WT yeast gro inh -4.9, Arbovirus inh -3.2 and Calb biofilm kill -4.0.
`O=C(c1cnn2c(C(F)F)cc(-c3ccccc3)nc12)N1CCc2ccccc2C1` gave Hck-Nef inh 28.0, RAM inhibit 2.4, NCF1 inh -15.1, WT yeast gro inh 77.9*, Arbovirus inh -19.4 and Calb biofilm kill 1.5.
Screening S=C(NCc1ccco1)Nc1ccc(Oc2ccccc2)cc1 returned Hck-Nef inh -27.2, RAM inhibit 1.8, NCF1 inh -7.4, WT yeast gro inh 67.1*, Arbovirus inh -4.5 and Calb biofilm kill 12.9.
`COc1ccc(-c2nn3c(-c4ccccc4)nnc3s2)cc1` gave Hck-Nef inh 4.3, RAM inhibit 5.7, NCF1 inh -8.1, WT yeast gro inh 20.9 and Arbovirus inh -19.1.
For CC(C)CN1C(=O)NC(NS(=O)(=O)c2ccc(N)cc2)(C(F)(F)F)C1=O (centres undefined) the results were Hck-Nef inh 8.6, RAM inhibit 1.4, NCF1 inh 3.6, WT yeast gro inh -5.2, Arbovirus inh -2.5 and Calb biofilm kill 17.4.
Screening CC(C)Nc1nc(NC(C)C)nc(SCCOC(=O)Nc2ccc(Cl)cc2Cl)n1 returned Hck-Nef inh -0.3, RAM inhibit 2.1, NCF1 inh 2.6, WT yeast gro inh 65.7*, Arbovirus inh -6.7 and Calb biofilm kill 17.5.
For CCOC(=O)c1cc2n(c1/N=C/N(C)C)-c1ccccc1C2=O the results were Hck-Nef inh -4.6, RAM inhibit 3.3, NCF1 inh 9.9, WT yeast gro inh -19.8 and Arbovirus inh -10.7.
CC1(/[N+]([O-])=C\c2ccccc2F)CCCCC1=O (centres undefined) was read as Hck-Nef inh 16.1, NCF1 inh 0.6 and Calb biofilm kill 22.1.
Screening COCC(C)NC(=O)c1cc(-c2cccc(OC)c2)on1 (centres undefined) returned Hck-Nef inh 4.8, RAM inhibit 3.6, NCF1 inh -5.0, WT yeast gro inh 96.8* and Arbovirus inh -4.2.
For Cc1ccc(/C(CSc2nccn2-c2ncc(C(F)(F)F)cc2Cl)=N\O)cc1 the results were Hck-Nef inh -0.2, RAM inhibit 2.8, NCF1 inh active, WT yeast gro inh -7.1 and Arbovirus inh 11.8.
`Fc1ccc(CSc2ncnc3scc(-c4ccccc4)c23)cc1` gave Hck-Nef inh 2.0, RAM inhibit 10.3*, NCF1 inh -19.5, WT yeast gro inh 40.3, Arbovirus inh 17.4 and Calb biofilm kill 23.4.
COc1ccc(N=C2O/C(=C/c3sc(=S)n(CC4CCCO4)c3O)N=C2C#N)cc1 (centres undefined) was read as Hck-Nef inh 3.1, NCF1 inh 42.5* and Calb biofilm kill 7.7.
`COc1ccc(CN(C(=O)Cn2nnc(-c3ccc(C)o3)n2)C(C(=O)NCC2CCCO2)c2ccco2)cc1` (centres undefined) gave Hck-Nef inh 26.5, RAM inhibit 9.1*, NCF1 inh 0.3, WT yeast gro inh -6.2, Arbovirus inh 2.4 and Calb biofilm kill 7.5.
For Cc1cc(SCC(=O)c2cc3ccccc3o2)nc2ccccc12 the results were Hck-Nef inh 1.0, RAM inhibit 11.0*, NCF1 inh -61.8, WT yeast gro inh -7.9 and Arbovirus inh -0.7.
CCCn1c(=O)[nH]c(=O)c2c1nc(-c1ccc(OC)c(Br)c1)n2CCOC was read as Hck-Nef inh 16.7, RAM inhibit 1.2, NCF1 inh -15.6, WT yeast gro inh -7.5, Arbovirus inh 2.9 and Calb biofilm kill 11.3.
`COC(=O)/C(C#N)=C/c1c(Oc2cc(C)cc(C)c2)nc2c(C)cccn2c1=O` gave Hck-Nef inh -0.9, RAM inhibit 9.1*, NCF1 inh -21.0, WT yeast gro inh 3.2, Arbovirus inh 3.5 and Calb biofilm kill 16.0.
`O=C(O)CC/C(=C\c1ccc(N2CCOCC2)c([N+](=O)[O-])c1)c1nc2ccccc2s1` gave Hck-Nef inh -17.6, RAM inhibit 2.5, NCF1 inh 1.6, WT yeast gro inh -9.8, Arbovirus inh 8.5 and Calb biofilm kill 15.8.
`COc1ccc(/C=N/Nc2ccc(C(F)(F)F)cc2[N+](=O)[O-])cc1O` gave Hck-Nef inh 7.2, RAM inhibit 10.5*, NCF1 inh -35.5, WT yeast gro inh 13.4, Arbovirus inh 1.3 and Calb biofilm kill 22.6.
Nn1cc(-c2ccccc2)nc1SCC(=O)Nc1ccc(S(N)(=O)=O)cc1 was read as Hck-Nef inh 17.1, NCF1 inh -1.4 and Calb biofilm kill 22.3.
`COc1ccccc1N1CCN(c2ncnc3c2oc2ccccc23)CC1` gave Hck-Nef inh 0.5, RAM inhibit 1.2, NCF1 inh 0.9, WT yeast gro inh 60.6* and Arbovirus inh -22.4.
For CCC(C)c1ccc(OCCn2ccnc2)cc1 (centres undefined) the results were Hck-Nef inh -0.8, RAM inhibit 2.3, NCF1 inh -1.7, WT yeast gro inh 70.8*, Arbovirus inh 2.1 and Calb biofilm kill 16.4.
Screening CCc1ccc(/C=C/C(=O)C2C(=O)c3ccccc3C2=O)cc1 returned Hck-Nef inh 0.3, RAM inhibit 9.1*, NCF1 inh -49.4, WT yeast gro inh 7.4 and Arbovirus inh 5.1.
For CCN1CCCC(Sc2nc3c([nH]2)c(=S)n(C)c(=O)n3C)C1 (centres undefined) the results were Hck-Nef inh 26.1, NCF1 inh -4.0 and Calb biofilm kill 13.0.
`Cc1cc(C)c2nc(C(F)(F)F)nc(N3CC(C)OC(C)C3)c2c1` (centres undefined) gave Hck-Nef inh 3.5, RAM inhibit 3.9, NCF1 inh 44.9*, WT yeast gro inh 77.0* and Arbovirus inh 0.3.
Screening O=C(Cn1nnc(-c2ccccc2)n1)N/N=C/c1ccco1 returned Hck-Nef inh 24.6, RAM inhibit 3.0, NCF1 inh -5.7, WT yeast gro inh -1.9, Arbovirus inh 0.8 and Calb biofilm kill 16.9.
Screening Cc1ccc(-c2nc3cc(NS(=O)(=O)c4ccc(C)cc4)ccc3o2)cc1 returned Hck-Nef inh -1.5, RAM inhibit 5.8, NCF1 inh -11.5, WT yeast gro inh 73.3* and Arbovirus inh -34.0.
Screening CCc1ccc(Nc2cnn(-c3nc4ccccc4s3)c(=O)c2Cl)cc1 returned Hck-Nef inh 9.8, RAM inhibit 0.7, NCF1 inh -4.5, WT yeast gro inh 62.8*, Arbovirus inh 16.2 and Calb biofilm kill -3.4.
CC(=O)N1CCN(c2ccc(NC(=O)COc3ccc(Cl)cc3Cl)cc2)CC1 was read as Hck-Nef inh 1.1, RAM inhibit 10.1*, NCF1 inh -5.6, WT yeast gro inh 8.0 and Arbovirus inh -10.0.
COc1ccc(CN(C(=O)Cc2cccs2)C(C(=O)NC2CCCC2)c2ccncc2)cc1 (centres undefined) was read as Hck-Nef inh 1.2, RAM inhibit -0.4, NCF1 inh -10.6, WT yeast gro inh 9.7 and Arbovirus inh 1.6.
